viability, differential viability (reversal) and inhibition data for 19 molecules are collected here from PubChem BioAssay.

Assay [1] can be described thus: HUVEC growth inhibition – cell-based, human, primary screen (AID 575;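 active = viability at or below 30% in both replicate assays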;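 also: 100% = median of untreated cell wells with 0.1% DMSO on each plate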). The conditions noted are these: HUVEC proliferation, CellTiter-Glo luminescence, 72 h; at 10 µM; stronger effect = lower value. The procedure, abridged:
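Assay system: primary human umbilical vein endothelial cells / Buffer or medium: endothelial basal medium with 2% FBS plus growth supplements / Compound dosing: one dose, 10 µM final, 0.1% DMSO / Timing: 72 h treatment at 37 °C / Signal: CTG luminescence / Benchmarks: 32 DMSO-only cell-control wells (high), 32 MePR drug-control wells (low) per plate / Plate: collagen-coated 384-well format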

A short description of assay [2]: growth inhibitors of H69AR lung tumor, primary screen, human, duplicate replicates (AID 580;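 active = viability at or under a set limit in both replicates, limit being median viability minus 3 SD, cut at about 48% in these data, passing the limit was not always enough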;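 also: 100% = mean luminescence of untreated wells and 0% = no signal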). The conditions noted are these: H69AR lung tumor cells viability, ATP luminescence, 72 h; at 10 µM; stronger effect = lower value.
Assay [3] is described as follows: reversal of MRP1-mediated doxorubicin resistance, pilot screen, H69AR cells, doxorubicin co-treatment (AID 601;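 active = viability loss from added drug above about 55%, and viability with drug at most 40%, in both replicates, limit read from the data, passing the limit was not always enough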). The conditions noted are these: CellTiter-Glo, 72 h, at 10 µM; for differential viability (reversal): stronger effect = higher value. (In ATP-based viability assays light output follows the ATP content of the culture.)
The nature of assay [4]: 384-well plate pilot, post-Golgi transport modulator project, inhibition of yeast transport mutant growth (AID 636; in the data active = inhibition above about 31%). The conditions noted are these: absorbance 615 nm, about 18 h, stronger effect = higher value.
Assay [5] can be described thus: growth suppression of yeast trafficking mutant, preliminary HTS, modulators of trafficking downstream of Golgi apparatus project, 1536-format plate, OD 615 nm (AID 637). To be noted: yeast transport mutant growth, absorbance 615 nm, 18 h; stronger effect = higher value.
The mark [6] stands for this setting: H69AR cells + 2 uM doxorubicin, measured here: viability with 2 uM doxorubicin, stronger effect = lower value.
Where [7] appears, read: H69AR cells, compound alone cytotoxicity.

The source made the active and inactive calls. Rule as the data show it, unless noted: active = inhibition above about 30%; inactive = the rest.

With `Cc1cc2c(c(=O)n1CCN(C)C)C(c1ccncc1)C(C#N)=C(N)O2` (stereo not drawn), the viability (as a rule, a read-out of living cells in per cent, often relative to untreated cells) in assay [1] is 103% (inactive); in assay [2], 103% (inactive); in assay [3] (setting [6]), 102%; in assay [3] (setting [7]), 103%. For the same molecule, the differential viability (reversal) in assay [3] (H69AR cells + 2 uM doxorubicin) was 0.98% (inactive). Moreover, the results for the inhibition in assay [4] and in assay [5] were -2.37% (inactive) and -6.51% (inactive), respectively.
On to `CC1(c2ccc(OC(F)F)cc2)NC(=O)N(CC(=O)Nc2ccc3c(c2)OCO3)C1=O` (stereo not drawn), for which the viability in assay [1] was 81.6% (inactive); in assay [2], 91.7% (inactive); in assay [3] (setting [6]), 94.7%; in assay [3] (setting [7]), 91.7%. In addition, the differential viability (reversal) in assay [3] (H69AR cells + 2 uM doxorubicin) was -2.95% (inactive). The inhibition (usually the drop in the measured response relative to a control, in per cent) in assay [4] was -5.71% (inactive); in assay [5], -3.65% (inactive).
As for `O=C1CC(Sc2nnc(-c3ccccc3)o2)C(=O)N1c1ccccc1` (stereo not drawn), the viability in assay [1] was 96.3% (inactive); in assay [2] it was 2.27% (active); in assay [3] (setting [6]), 9.04%; in assay [3] (setting [7]), 2.27%. In assay [3] (H69AR cells + 2 uM doxorubicin), the differential viability (reversal) is -6.77% (inactive). For the same molecule, the inhibition in assay [4] was -6.13% (inactive); in assay [5], -1.11% (inactive).
Turning to `Cc1cc(C)c(OCC(=O)Nc2cccc(O)c2)cc1C`, the viability in assay [1] was 78.2% (inactive); in assay [2], 101% (inactive); in assay [3] (setting [6]), 97.7%; in assay [3] (setting [7]) it was 101%. In addition, the differential viability (reversal) in assay [3] (H69AR cells + 2 uM doxorubicin) is 3.2% (inactive). The inhibition in assay [4] was -5.07% (inactive); in assay [5] it was 3.97% (inactive).
For `O=C(NCCN1CCCCCC1)c1ccc(N2CCCC2=O)cc1`, the viability in assay [1] was 91% (inactive); in assay [2] it was 95.9% (inactive); in assay [3] (setting [6]), 92.5%; in assay [3] (setting [7]), 95.9%. In assay [3] (H69AR cells + 2 uM doxorubicin), the differential viability (reversal) is 3.38% (inactive). The inhibition in assay [4] is -7.2% (inactive); in assay [5], 12.5% (inactive).
Consider `Cc1nn(-c2ccccc2)c(Cl)c1C1C(C#N)=C(N)OC2=C1C(=O)CC(C)(C)C2` (stereo not drawn), for which the viability is 49.1% (inactive) in assay [1], 12.2% (active) in assay [2], 84.4% in assay [3] (setting [6]) and 12.2% in assay [3] (setting [7]). The differential viability (reversal) in assay [3] (H69AR cells + 2 uM doxorubicin) is -72.2% (inactive). Moreover, the inhibition was -4.68% (inactive) in assay [4] and -4.29% (inactive) in assay [5].
Regarding `O=C(CCC(=O)N1CCN(S(=O)(=O)c2ccccc2)CC1)c1cccs1`, the viability in assay [1] is 102% (inactive); in assay [2], 90.9% (inactive); in assay [3] (setting [6]), 86.5%; in assay [3] (setting [7]), 90.9%. The differential viability (reversal) in assay [3] (H69AR cells + 2 uM doxorubicin) is 4.42% (inactive). Further, the inhibition in assay [4] is -5.32% (inactive); in assay [5] it was -3.33% (inactive).
On to `O=C(Nc1ccc(Cl)c(Cl)c1)Nc1cc(C(=O)N2CCOCC2)ccc1N1CCCCC1`, for which the viability in assay [1] was 105% (inactive); in assay [2], 95.9% (inactive); in assay [3] (setting [6]), 91.8%; in assay [3] (setting [7]) it was 95.9%. The differential viability (reversal) in assay [3] (H69AR cells + 2 uM doxorubicin) is 4.12% (inactive). Besides, the inhibition is -4.08% (inactive) in assay [4] and -2.22% (inactive) in assay [5].
On to `CCc1nccn1S(=O)(=O)c1ccc2ccc(C)cc2c1`, for which the viability in assay [1] is 105% (inactive); in assay [2] it was 91.3% (inactive); in assay [3] (setting [6]), 93.5%; in assay [3] (setting [7]), 91.3%. In addition, in assay [3] (H69AR cells + 2 uM doxorubicin), the differential viability (reversal) is -2.18% (inactive). Further, the inhibition in assay [4] is 2.24% (inactive); in assay [5], -3.49% (inactive).
For the molecule `CCC1(CC)C(=O)C(C)(C)C(=O)OC1c1cccs1` (stereo not drawn), the viability in assay [1] was 120% (inactive); in assay [2], 90.7% (inactive); in assay [3] (setting [6]), 85.7%; in assay [3] (setting [7]) it was 90.7%. Moreover, the differential viability (reversal) in assay [3] (H69AR cells + 2 uM doxorubicin) was 5.04% (inactive). The inhibition in assay [4] is -2.89% (inactive); in assay [5] it was 2.86% (inactive).
For the molecule `COc1ccc(OC(C)C(=O)N2CCN(c3ccccn3)CC2)cc1` (stereo not drawn), the viability was 106% (inactive) in assay [1], 94.4% (inactive) in assay [2], 89.3% in assay [3] (setting [6]) and 94.4% in assay [3] (setting [7]). The differential viability (reversal) in assay [3] (H69AR cells + 2 uM doxorubicin) was 5.04% (inactive). Besides, the inhibition in assay [4] was -3.95% (inactive); in assay [5] it was -0.32% (inactive).
Regarding `O=C(NCc1nc2ccccc2[nH]1)c1ccco1`, the viability is 106% (inactive) in assay [1], 90.7% (inactive) in assay [2], 83.7% in assay [3] (setting [6]) and 90.7% in assay [3] (setting [7]). Also, the differential viability (reversal) in assay [3] (H69AR cells + 2 uM doxorubicin) is 7.09% (inactive). The values for the inhibition in assay [4] and in assay [5] were -4.13% (inactive) and -1.9% (inactive), respectively.
As to `COC(=O)CN(c1ccc2c(c1)OCO2)S(C)(=O)=O`, the viability in assay [1] was 102% (inactive); in assay [2], 110% (inactive); in assay [3] (setting [6]) it was 97.9%; in assay [3] (setting [7]), 110%. Moreover, the differential viability (reversal) in assay [3] (H69AR cells + 2 uM doxorubicin) was 12.5% (inactive). For the same molecule, the results for the inhibition in assay [4] and in assay [5] were -2.63% (inactive) and 6.67% (inactive), respectively.
For `Cc1nc2cc(NC(=O)N3CC4(C)CC3CC(C)(C)C4)ccc2n1C` (stereo not drawn), the viability is 100% (inactive) in assay [1], 89.7% (inactive) in assay [2], 82.2% in assay [3] (setting [6]) and 89.7% in assay [3] (setting [7]). Besides, the differential viability (reversal) in assay [3] (H69AR cells + 2 uM doxorubicin) is 7.53% (inactive). Besides, the inhibition in assay [4] is -6.71% (inactive); in assay [5] it was -8.1% (inactive).
On to `O=C(CN1C(=O)COc2ccccc21)NCCCN1CCN(Cc2ccccc2)CC1`, for which the viability in assay [1] is 98.5% (inactive); in assay [2], 87.3% (inactive); in assay [3] (setting [6]) it was 85%; in assay [3] (setting [7]), 87.3%. Also, the differential viability (reversal) in assay [3] (H69AR cells + 2 uM doxorubicin) is 2.35% (inactive). Also, the inhibition in assay [4] was 3.51% (inactive); in assay [5], 22.4% (inactive).
On to `CC1CCN(C(=O)CSc2nnc(-c3cccnc3)n2C2CCCCC2)CC1`, for which the viability was 112% (inactive) in assay [1], 97.5% (inactive) in assay [2], 101% in assay [3] (setting [6]) and 97.5% in assay [3] (setting [7]). Further, in assay [3] (H69AR cells + 2 uM doxorubicin), the differential viability (reversal) was -3.36% (inactive). The inhibition in assay [4] is -2.76% (inactive); in assay [5] it was 0.16% (inactive).
As for `CCC(=O)n1nc(-c2ccco2)nc1N`, the viability in assay [1] is 113% (inactive); in assay [2], 110% (inactive); in assay [3] (setting [6]), 98.2%; in assay [3] (setting [7]) it was 110%. For the same molecule, the differential viability (reversal) in assay [3] (H69AR cells + 2 uM doxorubicin) is 11.3% (inactive). Moreover, the inhibition was 0.53% (inactive) in assay [4] and 5.4% (inactive) in assay [5].
For the molecule `Cc1cc(NCCCn2ccnc2)n2c(nc3ccccc32)c1C#N`, the viability was 94% (inactive) in assay [1], 100% (inactive) in assay [2], 93.3% in assay [3] (setting [6]) and 100% in assay [3] (setting [7]). For the same molecule, the differential viability (reversal) in assay [3] (H69AR cells + 2 uM doxorubicin) is 7.14% (inactive). Also, the inhibition was 4.29% (inactive) in assay [4] and 6.51% (inactive) in assay [5].
`CN(Cc1nc(-c2ccncc2)no1)S(=O)(=O)c1ccc(Br)cc1`: the viability in assay [1] was 90.4% (inactive); in assay [2] it was 89.6% (inactive); in assay [3] (setting [6]) it was 93.9%; in assay [3] (setting [7]) it was 89.6%. Further, in assay [3] (H69AR cells + 2 uM doxorubicin), the differential viability (reversal) was -4.28% (inactive). For the same molecule, the inhibition is -5.32% (inactive) in assay [4] and 1.75% (inactive) in assay [5].
